Test results taken from ChEMBL document CHEMBL5346886 (Eur J Med Chem, 2023).
The source made the active and inactive calls. The rule behind the calls is not given here.

Assays:
[1] = tested on: Murine hepatitis virus; test: Antiviral activity against murine hepatitis virus-A59 infected in BALB/c mouse assessed as inhibition of viral titer in liver at 10 to 200 mg/kg, po administered once daily one hour post infection and measured after 3 days by qRT-PCR analysis; type: functional, organism-based; conditions: dose 10-200 mg/kg, time 3.0 day
In short: (§1)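 SPF male BALB/c mice aged 3–4 weeks were put under isoflurane and inoculated intranasally with 30 μL MHV-A59 (TCID50 = 10−7.125/100 μL) in PBS. Oral dosing once daily in 15% Cremophor EL/82.5% PBS/2.5% DMSO started at 1 hpi and ran for four days; groups had 12 mice. At 3 dpi, 4 mice per group were killed and lung and liver M-gene copies measured by qRT-PCR.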

[2] = tested on: Murine hepatitis virus; test: Antiviral activity against murine hepatitis virus-A59 infected in BALB/c mouse assessed as alleviation of interstitial pneumonia in lungs at 200 mg/kg, po administered once daily one hour post infection and measured after 3 days by H&E staining based analysis; type: functional, organism-based; conditions: time 3.0 day
In short: (§2)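 In male BALB/c mice (3–4 weeks), MHV-A59 was given intranasally (30 μL, TCID50 = 10−7.125/100 μL). Oral dosing once daily in a Cremophor EL/PBS/DMSO vehicle began at 1 hpi and lasted four days. At 3 dpi, lungs and livers from 4 mice per group were fixed in zinc formalin and paraffin-embedded. Sections of about 4 μm were stained with H&E and examined at 200× and 400×.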

[3] = Drug metabolism in Sprague-Dawley rat assessed as hydrolysis-mediated GS-441524 metabolite formation at 25 mg/kg, po administered as single dose and measured after 24 hrs by LC-MS/MS analysis; type: ADME, organism-based; conditions: in vivo
In short: (§3)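 Male SD rats (n = 3), fasted 12 h, dosed intragastrically; jugular vein blood into EDTA-K2 tubes at 0.25, 0.5, 1, 2, 3, 4, 6, 8 and 24 h; plasma protein-precipitated with acetonitrile, filtered, analytes measured by LC/MS/MS; noncompartmental PK analysis; mean ± SD.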

[4] = tested on: Murine hepatitis virus; test: Antiviral activity against murine hepatitis virus-A59 infected in BALB/c mouse assessed as inhibition of viral titer in lungs at 200 mg/kg, po administered once daily one hour post infection and measured after 3 days by qRT-PCR analysis; type: functional, organism-based; conditions: time 3.0 day; in short: as §1
[5] = Stability in human plasma assessed as half-life; type: ADME, cell-free
[6] = tested on: Murine hepatitis virus; test: Antiviral activity against murine hepatitis virus-A59 infected in BALB/c mouse assessed as remission of fulminant hepatitis in liver at 200 mg/kg, po administered once daily one hour post infection and measured after 3 days by H&E staining based analysis; type: functional, organism-based; conditions: time 3.0 day; in short: as §2
[7] = Drug distribution in BALB/c mouse liver assessed as hydrolyzed ibuprofen metabolite at 200 mg/kg, po administered as single dose and measured after 1 hrs by LC-MS/MS analysis; type: ADME, organism-based; conditions: in vivo
[8] = tested on: Murine hepatitis virus; test: Potency index, ratio of GS-441524 EC50 to test compound EC50 for antiviral activity against Murine hepatitis virus-A59 infected in mouse L929 cells assessed as reduction in viral copy pre-infected with cell for 1 hrs followed by compound addition and measured after 48 hrs by RT-qPCR analysis; type: functional
[9] = tested on: Murine hepatitis virus; test: Antiviral activity against murine hepatitis virus-A59 infected in BALB/c mouse assessed as reduction in IL-6 production in liver at 10 to 100 mg/kg, po administered once daily one hour post infection and measured after 3 days by ELISA analysis; type: functional, organism-based; conditions: dose 10-100 mg/kg, time 3.0 day
In short: (§4)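 MHV-A59 was inoculated intranasally into male BALB/c mice (30 μL, TCID50 = 10−7.125/100 μL), with oral dosing once daily from 1 hpi for four days. At 3 dpi, 0.1 g lung or liver from 4 mice per group was homogenized in 0.9 mL water at 4 °C and centrifuged. Supernatant IFN-β was read by ELISA; TNF-α, IFN-γ, IL-1β, IL-6 and CXCL10 by multi-analyte kit, with OD 450 nm against standards.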

[10] = tested on: Murine hepatitis virus; test: Antiviral activity against Murine hepatitis virus-A59 infected in mouse L929 cells assessed as reduction in viral copy pre-infected with cell for 1 hrs followed by compound addition and measured after 48 hrs by RT-qPCR analysis; type: functional, organism-based; conditions: Murine coronavirus
In short: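 L929 cells in DMEM with 10% FBS were washed serum-free at 80% confluence and infected with MHV-A59 at MOI 0.01 for 1 h at 37 °C. Compounds were added at 0.1–100 μmol/L, with DMSO as blank control. After 48 h at 37 °C, the viral M gene in supernatant was measured by qRT-PCR. Percent inhibition was derived from copy number and EC50 from curve fitting.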

[11] = Drug distribution in BALB/c mouse kidney assessed as hydrolyzed ibuprofen metabolite at 200 mg/kg, po administered as single dose and measured after 1 hrs by LC-MS/MS analysis; type: ADME, organism-based; conditions: in vivo
[12] = tested on: Murine hepatitis virus; test: Antiviral activity against murine hepatitis virus-A59 infected in BALB/c mouse assessed as reduction in IFN-beta production in lungs at 200 mg/kg, po administered once daily one hour post infection and measured after 3 days by ELISA analysis; type: functional, organism-based; conditions: time 3.0 day; in short: as §4
[13] = Drug metabolism in Sprague-Dawley rat assessed as hydrolysis-mediated ibuprofen metabolite formation at 5 mg/kg, iv administered as single dose and measured after 24 hrs by LC-MS/MS analysis; type: ADME, organism-based; conditions: in vivo
[14] = tested on: Murine hepatitis virus; test: Antiviral activity against murine hepatitis virus-A59 infected in BALB/c mouse model of acute liver injury assessed as reduction in plasma ALT level at 10 to 200 mg/kg, po administered once daily one hour post infection and measured after 3 days; type: functional, organism-based; conditions: dose 10-200 mg/kg, time 3.0 day
In short: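 Male BALB/c mice were infected intranasally with MHV-A59 (30 μL, TCID50 = 10−7.125/100 μL) and dosed orally once daily from 1 hpi for four days in 15% Cremophor EL/82.5% PBS/2.5% DMSO. At 3 dpi, blood from 4 euthanized mice per group was left to clot at room temperature and centrifuged. Serum ALT and AST were measured on a clinical chemistry analyzer.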

[15] = tested on: Murine hepatitis virus; test: Antiviral activity against murine hepatitis virus-A59 infected in BALB/c mouse assessed as reduction in IFN-gamma production in lungs at 200 mg/kg, po administered once daily one hour post infection and measured after 3 days by ELISA analysis; type: functional, organism-based; conditions: time 3.0 day; in short: as §4
[16] = tested on: Murine hepatitis virus; test: Antiviral activity against murine hepatitis virus-A59 infected in BALB/c mouse assessed as reduction in IL-1beta production in liver at 10 to 100 mg/kg, po administered once daily one hour post infection and measured after 3 days by ELISA analysis; type: functional, organism-based; conditions: dose 10-100 mg/kg, time 3.0 day; in short: as §4
[17] = tested on: Murine hepatitis virus; test: Antiviral activity against murine hepatitis virus-A59 infected in po dosed BALB/c mouse assessed as inhibition of viral replication in lungs administered once daily one hour post infection and measured after 3 days by qRT-PCR analysis; type: functional, organism-based; conditions: dose 10-200 mg/kg, time 3.0 day; in short: as §1
[18] = Drug metabolism in Sprague-Dawley rat assessed as hydrolysis-mediated ibuprofen metabolite formation at 25 mg/kg, po administered as single dose and measured after 24 hrs by LC-MS/MS analysis; type: ADME, organism-based; conditions: in vivo; in short: as §3
[19] = Drug metabolism in Sprague-Dawley rat assessed as hydrolysis-mediated GS-441524 metabolite formation at 5 mg/kg, iv administered as single dose and measured after 24 hrs by LC-MS/MS analysis; type: ADME, organism-based; conditions: in vivo
[20] = tested on: Murine hepatitis virus; test: Antiviral activity against murine hepatitis virus-A59 infected in BALB/c mouse assessed as reduction in IL-6 production in lungs at 200 mg/kg, po administered once daily one hour post infection and measured after 3 days by ELISA analysis; type: functional, organism-based; conditions: time 3.0 day; in short: as §4

Which results are given for CC(C)Cc1ccc(C(C)C(=O)OC[C@H]2O[C@@](C#N)(c3ccc4c(N)ncnn34)[C@H](O)[C@@H]2O)cc1 (stereo not given in full)?
Activity [1]: Active; Activity [2]: Active; Drug metabolism [3]: Metabolite_Detected; Activity [4]: Active; t1/2 [5]: 4.4173 h; Activity [6]: Active; Drug uptake [7]: Active; Ratio EC50 [8]: 8; Activity [9]: Active; EC50 [10]: 1150 nM; Drug uptake [11]: Active; Activity [12]: Active; Drug metabolism [13]: Metabolite_Detected; Activity [14]: Active; Activity [15]: Active; Activity [16]: Active; Activity [17]: Dose-Dependent Effect; Drug metabolism [18]: Metabolite_Detected; Drug metabolism [19]: Metabolite_Detected; Activity [20]: Active
